# Activity calls are given as the source filed them.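 Rule for the calls, unless noted: active = a full or partial loss of lipid-probe fluorescence in the fish gall bladder, intestine or both, judged by eye; inactive = no fluorescence loss, or compound toxic to the fish.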
# Legend:
# [1] = inhibitors of TNFa-induced NFkB p65 translocation, primary screen, imaging, HUVEC, MLSMR starter and 10KST1 sets (AID 438;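 active = inhibition above 20% together with a positive visual image hit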;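 note: compound added about 3h40 before a 20 min TNFalpha stimulation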;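 for inhibition: signal is the nuclear over cytoplasmic p65 intensity ratio per well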); conditions: HUVEC TNFa-induced p65 nuclear translocation; cell count: measured here: nuclei count (cytotoxicity indicator), at 2.08 µM; inhibition: at 2 µM, stronger effect = higher value, 0% TNFa-plus-vehicle, 100% no-TNFa wells
# [2] = inhibitors of E-selectin induction by TNFa, primary screen, imaging, HUVEC, immunofluorescence, MLSMR starter and 10KST1 sets (AID 487;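 active = visually confirmed hit in the image check and inhibition above 20%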;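 for inhibition: signal is fraction of cell area covered by stained E-selectin grains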;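 for nuclei count: 100% = median nuclei count of all wells on the same plate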); conditions: HUVEC TNFalpha-induced E-selectin immunofluorescence imaging, at 2 µM; inhibition: stronger effect = higher value; nuclei count: measured here: cell number, toxicity
# [3] = DUSP6 inhibitors restoring Erk phosphorylation by chemical complementation, primary imaging in DUSP6-transfected HeLa (AID 609;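 active = compounds giving at least 50% inhibition in the cell-based MKP-3 phosphatase rescue imaging test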;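 for inhibition: phospho-Erk level distribution per well compared with pooled transfected vehicle control wells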); conditions: HeLa MKP-3 transfected, phospho-Erk imaging KS statistic, at 10 µM, cells stimulated with TPA for 15 min
# [4] = target: Dual specificity protein phosphatase 6 (Homo sapiens) (UniProt Q16828); assay: as above; conditions: HeLa MKP-3 transfected, phospho-Erk imaging KS statistic; at 10 µM; stronger effect = higher value; cells stimulated with TPA for 15 min
# Dual specificity protein phosphatase 6 (Homo sapiens), sequence (Q16828 whole entry, looked up): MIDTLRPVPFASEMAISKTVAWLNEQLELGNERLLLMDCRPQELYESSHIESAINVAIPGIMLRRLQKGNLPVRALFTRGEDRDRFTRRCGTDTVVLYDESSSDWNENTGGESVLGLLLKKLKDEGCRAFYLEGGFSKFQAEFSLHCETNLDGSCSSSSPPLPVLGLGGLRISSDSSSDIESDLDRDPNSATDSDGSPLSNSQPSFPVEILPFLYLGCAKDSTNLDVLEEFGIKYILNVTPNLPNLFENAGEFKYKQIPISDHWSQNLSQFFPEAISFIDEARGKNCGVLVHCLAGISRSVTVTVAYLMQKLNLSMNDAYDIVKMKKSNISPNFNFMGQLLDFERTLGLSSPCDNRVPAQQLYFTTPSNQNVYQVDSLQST
# [5] = target: Voltage-gated potassium channel subunit beta-2 (Rattus norvegicus) (UniProt P62483); assay: KvBeta enzyme negative modulators, primary screen, biochemical, NADPH fluorescence (AID 622;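 active = fluorescence slope higher than the sample average by over 3 SD, cut at about -0.22 in these data, passing the limit was not always enough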;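 note: slope of raw intensity against log time taken from 70 to 1610 s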); conditions: recombinant KvBeta, 4-cyanobenzaldehyde reduction, at 10 µM, stronger effect = higher value
# Voltage-gated potassium channel subunit beta-2 (Rattus norvegicus), sequence (P62483 whole entry, looked up): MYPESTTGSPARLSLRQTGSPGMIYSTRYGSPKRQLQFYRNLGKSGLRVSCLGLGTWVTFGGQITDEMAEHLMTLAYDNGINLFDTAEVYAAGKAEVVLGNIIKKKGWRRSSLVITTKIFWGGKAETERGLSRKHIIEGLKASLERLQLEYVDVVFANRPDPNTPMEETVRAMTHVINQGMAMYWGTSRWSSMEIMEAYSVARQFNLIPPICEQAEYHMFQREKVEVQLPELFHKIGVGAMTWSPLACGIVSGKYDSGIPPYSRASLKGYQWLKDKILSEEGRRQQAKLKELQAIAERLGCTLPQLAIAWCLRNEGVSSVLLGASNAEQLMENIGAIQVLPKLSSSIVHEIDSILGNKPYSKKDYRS
# [6] = target: Voltage-gated potassium channel subunit beta-2 (Rattus norvegicus) (UniProt P62483); assay: KvBeta positive modulators, primary screen, biochemical, NADPH fluorescence (AID 623;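 active = NADPH fluorescence slope more negative than the mean of all samples by about 3 SD, 99.7% confidence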;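 note: fluorescence intensity change per second fitted from 20 to 320 s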); conditions: Recombinant KvBeta, NADPH fluorescence decrease slope, 10 min; at 10 µM; stronger effect = lower value
# [7] = target: Alpha-2C adrenergic receptor (Homo sapiens) (UniProt P18825); assay: modulators of alpha2C/GIRK thallium flux, primary screen, cell-based, HEK293 alpha2C/GIRK1/2 (AID 624;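 active = fluorescence slope after compound addition differing from the mean of all screened samples at 99.7% confidence, in either direction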;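 note: slope of fluorescence ratio to pre-addition baseline per second over 15 to 24 s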); conditions: thallium flux BTC fluorescence, at 10 µM, actives lie on both sides
# Alpha-2C adrenergic receptor (Homo sapiens), sequence (P18825 whole entry, looked up): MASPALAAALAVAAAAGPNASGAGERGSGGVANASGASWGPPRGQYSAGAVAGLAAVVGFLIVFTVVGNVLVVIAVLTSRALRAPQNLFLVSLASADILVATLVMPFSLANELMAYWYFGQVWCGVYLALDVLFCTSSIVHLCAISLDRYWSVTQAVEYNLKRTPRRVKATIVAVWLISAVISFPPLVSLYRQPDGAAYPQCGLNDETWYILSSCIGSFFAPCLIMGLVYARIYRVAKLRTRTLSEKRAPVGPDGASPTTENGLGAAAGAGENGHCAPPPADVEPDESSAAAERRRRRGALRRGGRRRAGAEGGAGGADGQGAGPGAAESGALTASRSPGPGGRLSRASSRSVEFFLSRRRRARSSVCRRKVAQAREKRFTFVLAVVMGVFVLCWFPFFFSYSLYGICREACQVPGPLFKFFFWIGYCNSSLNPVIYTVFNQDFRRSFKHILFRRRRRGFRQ
# [8] = inhibitors of larval lipid processing in zebrafish, primary screen, whole organism, PED6 fluorescence, gall bladder and intestine (AID 686); conditions: Zebrafish larvae PED6 lipid processing, fluorescence scoring; screened at 20 µM (by protocol);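 note: larvae 5 to 7 days old with five fish per well; signal comes from phospholipase A2 cleavage of quenched PED6 carried via bile; overnight exposure to compound and PED6 before scoring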
# In short: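 Test system – live zebrafish larvae aged 5-7 days, whole organism · Buffer or medium – E3 fish medium · Reagent – quenched phospholipase substrate PED6, 100 nM final, ingested by larvae · Doses – 20 µM single dose · Incubation – overnight compound and PED6 incubation · Technique – visual fluorescence microscopy scoring of gall bladder, gut · Read-out basis – visual per-well fluorescence inhibition score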
# [9] = inhibitors of Chlamydomonas gravitaxis, primary screen, whole organism, Chlamydomonas reinhardtii, WT vs cilia-less mutant, absorbance, 96-well (AID 463189;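 active = inhibition at or above 50% relative to wild type and mutant plate controls; inactive = inhibition below 50%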;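 note: 0% = wild type cc124 cells in DMSO and 100% = ciliumless bld1 mutant cells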); conditions: OD600 absorbance, 2 days, at 10 µM, stronger effect = higher value
# [10] = measured here: cell density z-score
# [11] = measured here: nuclear c-Myc green intensity z-score
# [12] = measured here: nuclear pErk red intensity z-score, stronger effect = higher value
SMILES,cell count [1],inhibition [1],inhibition [2],nuclei count [2],"z-score [3, 10]","z-score [3, 11]","z-score [3, 12]",inhibition [4],fluorescence slope [5],NADPH fluorescence slope [6],slope [7],outcome [8],inhibition [9]
COc1ccc(OC)c(C2C(C(=O)c3ccco3)=C(O)C(=O)N2CCCN2CCOCC2)c1 (centres undefined),546,-4.5% (inactive),-85% (inactive),159%,-1.04,0.589,-0.634,-0.674% (inactive),-0.495 (inactive),-3.6e-05 (inactive),0.0072 (inactive),inactive,2.93% (inactive)
CCOC(=O)C(C)Oc1nc(Oc2ccccc2)nc(N(C)C)n1 (centres undefined),645,-4.1% (inactive),-25.5% (inactive),183%,0.393,-0.772,1.44,-7.79% (inactive),-0.497 (inactive),-5.5e-05 (inactive),0.00486 (inactive),inactive,-18.7% (inactive)
CCN(CC)c1ccc2cc(C(=O)Nc3ccccn3)c(=O)oc2c1,384,-12% (inactive),0.4% (inactive),80.2%,-0.204,0.482,0.701,-2.07% (inactive),-0.433 (inactive),-2.6e-05 (inactive),0 (inactive),inactive,20.3% (inactive)
Cn1c(OCc2cccnc2)nc2c1c(=O)n(Cc1ccc(Cl)cc1)c(=O)n2C,653,-7.1% (inactive),6.1% (inactive),156%,-0.404,0.0478,1.27,2.46% (inactive),-0.505 (inactive),-9.6e-05 (inactive),0.00416 (inactive),inactive,66.4% (active)
Cc1ccc(N2C(=O)[C@@H]3[C@H](C2=O)C2CCCN2[C@@H]3C(=O)c2ccccc2)cc1 (some centres undefined),329,-6.6% (inactive),-25.8% (inactive),146%,1.29,-0.857,1.07,-8.59% (inactive),-0.42 (inactive),-0.000146 (inactive),0.00854 (inactive),inactive,0.279% (inactive)
CCc1cccc(C)c1N(C(=O)Cn1c(=O)[nH]c2ccccc21)C(C)COC (centres undefined),362,-2.1% (inactive),-33.7% (inactive),97%,0.81,-0.372,0.826,5.57% (inactive),-0.546 (inactive),-4.3e-07 (inactive),0.00687 (inactive),inactive,32.6% (inactive)
Cc1cccc(C)c1OCC(O)CNS(=O)(=O)c1ccccc1C(=O)N1CCOCC1 (centres undefined),458,1.5% (inactive),-196% (inactive),172%,-0.426,0.519,1.28,2.71% (inactive),-0.387 (inactive),-1.1e-05 (inactive),0.00603 (inactive),inactive,-5.56% (inactive)
COc1ccc2[nH]c3c(N4CCN(Cc5ccc6c(c5)OCO6)CC4)ncnc3c2c1,428,-0.7% (inactive),-50.8% (inactive),137%,0.867,-0.34,0.0587,0.671% (inactive),-0.302 (inactive),2.3e-06 (inactive),0.00419 (inactive),inactive,141% (active)
CCOC(=O)CCCCC(=O)NC(CO)C(=O)NC (centres undefined),573,-3.8% (inactive),-97.8% (inactive),204%,-1.05,1.41,-0.705,22.1% (inactive),-0.374 (inactive),-2.1e-05 (inactive),0.00506 (inactive),inactive,-2.9% (inactive)
CCn1nnc(C(=O)O)c1C(=O)O,547,-8.1% (inactive),-105% (inactive),113%,-1.6,1.43,0.467,-1.98% (inactive),-0.486 (inactive),-3.2e-05 (inactive),0.00833 (inactive),inactive,-1.97% (inactive)
CCOC(=O)c1ccc(N=CC2=C(O)CC(c3ccco3)CC2=O)cc1 (centres undefined),411,-17.7% (inactive),-249% (inactive),188%,1.91,-1.05,0.242,16% (inactive),-0.351 (inactive),-1.6e-05 (inactive),0.00521 (inactive),inactive,1.78% (inactive)
CCOC(=O)C1=C(C)N=C2SC(C)C(=O)N2C1c1ccc(OC(C)=O)c(OC)c1 (centres undefined),364,-4% (inactive),-11.8% (inactive),184%,0.885,-1.84,1.33,-4.59% (inactive),-0.413 (inactive),-0.000136 (inactive),0.00549 (inactive),inactive,21.6% (inactive)
N#CCCn1cnc2c(=S)nc[nH]c21,355,-12.9% (inactive),-142% (inactive),181%,0.101,0.0894,1.37,1.6e-07% (inactive),-0.438 (inactive),-0.000132 (inactive),0.00509 (inactive),inactive,-4.04% (inactive)

# From PubChem BioAssay
